# Reference: ChEMBL document CHEMBL2146421, “Synthesis and anticonvulsant activity of some new thiazolo[3,2-a][1,3]diazepine, benzo[d]thiazolo[5,2-a][12,6]diazepine and benzo[d]oxazolo[5,2-a][12,6]diazepine analogues” (Eur J Med Chem, 2011)
# Experiments:
# Mus musculus [1] = assay: Anticonvulsant activity in Swiss albino mouse assessed as protection against maximal electroshock-induced convulsion at 0.75 mmol/kg, ip […]; assay type: functional
# Procedure, shortened: (§1)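 Test agent given i.p. to mice; 30 min later electric shock applied through the ears, animals released immediately to observe maximal seizure; percentage protected recorded (10 animals per dose in dose-response runs).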
# Mus musculus [2] = assay: Anticonvulsant activity in ip dosed Swiss albino mouse assessed as protection against maximal electroshock-induced convulsion; assay type: functional; procedure, shortened: as §1
# Mus musculus [3] = assay: Neurotoxicity in Swiss albino mouse assessed as inability to climb up backwards in a glass tube within 30 seconds at 0.75 mmol/kg, ip measured after 15 and 25 mins by Chimney test; assay type: toxicity, organism-based; settings: in vivo
# Procedure, shortened: (§2)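 Chimney test: 15 and 25 min after i.p. dosing (3.0, 1.5, 0.75, 0.375 mmol/kg), inability of mice to climb backwards up a glass tube 25 cm long, 3 cm inner diameter, within 30 s recorded as neurological deficit.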
# Mus musculus [4] = assay: Neurotoxicity in Swiss albino mouse assessed as effect on motor activity at 0.75 mmol/kg, ip after 30 mins; assay type: toxicity, organism-based; settings: in vivo, 0.5 h
# Procedure, shortened: (§3)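 Motor activity measured with an activity meter at 0 and 30 min after i.p. dosing, zero time taken as 100%.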
# Mus musculus [5] = assay: Anticonvulsant activity in Swiss albino mouse assessed as protection against bicuculline-induced convulsion at 3.0 mmol/kg, ip […] measured for 30 mins; assay type: functional
# Procedure, shortened: (§4)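 Mice (6 per compound) dosed i.p.; 30 min later given bicuculline 1 mg/kg s.c. (freshly dissolved in 1 ml warmed 0.1 N HCl, made up with 0.9% NaCl), then observed 30 min; percentage anticonvulsion (animals protected) calculated. Dose-response runs used 10 animals per dose.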
# Mus musculus [6] = assay: Anticonvulsant activity in Swiss albino mouse assessed as protection against bicuculline-induced convulsion at 0.37 mmol/kg, ip […] measured for 30 mins; assay type: functional; procedure, shortened: as §4
# Mus musculus [7] = assay: Anticonvulsant activity in Swiss albino mouse assessed as protection against maximal electroshock-induced convulsion at 3.0 mmol/kg, ip […]; assay type: functional; procedure, shortened: as §1
# Mus musculus [8] = assay: Neurotoxicity in Swiss albino mouse assessed as inability to climb up backwards in a glass tube within 30 seconds at 3 mmol/kg, ip measured after 15 and 25 mins by Chimney test; assay type: toxicity, organism-based; settings: in vivo; procedure, shortened: as §2
# Mus musculus [9] = assay: Anticonvulsant activity in Swiss albino mouse assessed as protection against pentylenetetrazole-induced convulsion at 0.75 mmol/kg, ip treated after 30 mins of pentylenetetrazole measured for 30 mins; assay type: functional
# [10] = Toxicity in ip dosed Swiss albino mouse assessed as sedative effect; assay type: organism-based; settings: in vivo
# Mus musculus [11] = assay: Anticonvulsant activity in Swiss albino mouse assessed as protection against pentylenetetrazole-induced convulsion at 3 mmol/kg, ip treated after 30 mins of pentylenetetrazole measured for 30 mins; assay type: functional
# Mus musculus [12] = assay: Anticonvulsant activity in Swiss albino mouse assessed as protection against maximal electroshock-induced convulsion at 1.5 mmol/kg, ip […]; assay type: functional
# Procedure, shortened: (§5)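 Test compound given i.p. to mice; 30 min later, electric shock was applied through the ears while the mice were hand-restrained. The mice were then released to observe the maximal seizure. Each dose was tested in 10 animals and the percentage protected was recorded.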
# Mus musculus [13] = assay: Neurotoxicity in Swiss albino mouse assessed as inability to climb up backwards in a glass tube within 30 seconds at 0.37 mmol/kg, ip measured after 15 and 25 mins by Chimney test; assay type: toxicity, organism-based; settings: in vivo; procedure, shortened: as §2
# Mus musculus [14] = assay: Neurotoxicity in Swiss albino mouse assessed as effect on motor activity at 1.5 mmol/kg, ip after 30 mins; assay type: toxicity, organism-based; settings: in vivo, 0.5 h; procedure, shortened: as §3
# Mus musculus [15] = assay: Neurotoxicity in Swiss albino mouse assessed as effect on motor activity at 3 mmol/kg, ip after 30 mins; assay type: toxicity, organism-based; settings: in vivo, 0.5 h; procedure, shortened: as §3
# Mus musculus [16] = assay: Anticonvulsant activity in Swiss albino mouse assessed as protection against picrotoxin-induced convulsion at 0.75 mmol/kg, ip […] measured for 30 mins; assay type: functional
# Procedure, shortened: (§6)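 Test compound given i.p.; 30 min later, picrotoxin 3.15 mg/kg s.c. was injected. Picrotoxin was freshly dissolved in 1 ml warmed 0.1 N HCl and made up with 0.9% NaCl. Each dose was tested in 10 animals and the percentage of mice protected from clonic convulsions was recorded.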
# [17] = Toxicity in Swiss albino mouse assessed as mortality at 3 mmol/kg, ip measured 7 to 11 mins before pentylenetetrazole challenge; assay type: organism-based; settings: in vivo, read-out: Activity
# Procedure, shortened: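 Compounds given i.p. at 3.0, 1.5, 0.75 and 0.375 mmol/kg to 6 mice per compound. Deaths occurring before the PTZ injection were recorded. PTZ (83 mg/kg s.c.) followed 30 min after compound dosing.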
# [18] = Toxicity in Swiss albino mouse by Spearman-Karber method; assay type: organism-based; settings: in vivo
# Procedure, shortened: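 LD50 in mice was determined by the Spearman–Karber method, with doses chosen at equal logarithmic intervals. 95% confidence limits were reported.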
# [19] = Therapeutic index, ratio of LD50 for Swiss albino mouse to ED50 for anticonvulsant activity in Swiss albino mouse; assay type: organism-based; settings: in vivo, read-out: Ratio LD50/ED50
# Procedure, shortened: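 TI was calculated as LD50/ED50. ED50 came from dose-response curves in 10 mice per dose. LD50 was determined by the Spearman–Karber method, with doses at equal logarithmic intervals.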
# Mus musculus [20] = assay: Anticonvulsant activity in Swiss albino mouse assessed as protection against picrotoxin-induced convulsion at 1.5 mmol/kg, ip […] measured for 30 mins; assay type: functional; procedure, shortened: as §6
# Mus musculus [21] = assay: Anticonvulsant activity in Swiss albino mouse assessed as protection against maximal electroshock-induced convulsion at 0.37 mmol/kg, ip […]; assay type: functional; procedure, shortened: as §5
# Mus musculus [22] = assay: Hypnotic activity in Swiss albino mouse assessed as righting reflex at 3 mmol/kg, ip; assay type: ADME, organism-based; settings: in vivo
# Mus musculus [23] = organism: Mus musculus; assay: Protective index, ratio of TD50 for Swiss albino mouse to ED50 for anticonvulsant activity in Swiss albino mouse; assay type: functional
# Procedure, shortened: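 TD50 (median sedative dose) divided by ED50 (median effective dose), from dose-response curves at 10 mice per dose; 95% confidence limits given.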
# Mus musculus [24] = assay: Hypnotic activity in Swiss albino mouse assessed as righting reflex at 0.75 mmol/kg, ip; assay type: ADME, organism-based; settings: in vivo
# Mus musculus [25] = assay: Hypnotic activity in Swiss albino mouse assessed as righting reflex at 1.5 mmol/kg, ip; assay type: ADME, organism-based; settings: in vivo
# Mus musculus [26] = assay: Neurotoxicity in Swiss albino mouse assessed as inability to climb up backwards in a glass tube within 30 seconds at 1.5 mmol/kg, ip measured after 15 and 25 mins by Chimney test; assay type: toxicity, organism-based; settings: in vivo; procedure, shortened: as §2
# Mus musculus [27] = assay: Anticonvulsant activity in Swiss albino mouse assessed as protection against bicuculline-induced convulsion at 0.75 mmol/kg, ip […] measured for 30 mins; assay type: functional; procedure, shortened: as §4
# Mus musculus [28] = assay: Anticonvulsant activity in Swiss albino mouse assessed as protection against pentylenetetrazole-induced convulsion at 1.5 mmol/kg, ip treated after 30 mins of pentylenetetrazole measured for 30 mins; assay type: functional
# Mus musculus [29] = assay: Anticonvulsant activity in Swiss albino mouse assessed as protection against bicuculline-induced convulsion at 1.5 mmol/kg, ip […] measured for 30 mins; assay type: functional; procedure, shortened: as §4
# Mus musculus [30] = assay: Anticonvulsant activity in Swiss albino mouse assessed as protection against pentylenetetrazole-induced convulsion at 0.37 mmol/kg, ip treated 30 mins before pentylenetetrazole measured for 30 mins
smiles,measurement,setting,value
S=C1CCCN2C=C(Br)SC2=N1,Activity,Mus musculus [1],10%
same,ED50,Mus musculus [2],252 mg/kg
same,Activity,Mus musculus [3],0%
same,Activity,Mus musculus [4],52%
same,Activity,Mus musculus [5],100%
same,Activity,Mus musculus [6],0%
same,Activity,Mus musculus [7],70%
same,Activity,Mus musculus [8],100%
same,Activity,Mus musculus [9],50%
same,TD50,[10],398 mg/kg
same,Activity,Mus musculus [11],100%
same,Activity,Mus musculus [12],40%
same,Activity,Mus musculus [13],0%
same,Activity,Mus musculus [14],84%
same,Activity,Mus musculus [15],92%
same,Activity,Mus musculus [16],20%
same,mortality,[17],0%
same,LD50,[18],380 mg/kg
same,selectivity ratio,[19],1.51
same,Activity,Mus musculus [20],66%
same,Activity,Mus musculus [21],0%
same,Activity,Mus musculus [22],40%
same,Ratio TD50/ED50,Mus musculus [23],1.58
same,Activity,Mus musculus [24],0%
same,Activity,Mus musculus [25],14%
same,Activity,Mus musculus [26],25%
same,Activity,Mus musculus [27],10%
same,Activity,Mus musculus [28],100%
same,Activity,Mus musculus [29],50%
same,Activity,Mus musculus [30],25%
